Measurements published in ChEMBL document CHEMBL1833967, “Bioassay-guided isolation of constituents of Piper sarmentosum using a mitochondrial transmembrane potential assay” (2011).

Tests used:
HT-29 [1] = test: Induction of apoptosis in human HT-29 cells assessed reduction of mitochondrial membrane potential after 2 hrs by using JC1 staining by fluorescence cell-based assay; format: functional; settings: HT-29, 2 h, read-out: ED50 (the source's name)
HT-29 [2] = test: Cytotoxicity against human HT-29 cells after 3 days by sulforhodamine B assay; format: functional; settings: read-out: ED50 (the source's name)
HL-60 = test: Inhibition of chymotrypsin-like activity of purified human 20S proteasome in HL60 cells using N-succinyl-Leu-Leu-Val-Tyr-AMC as substrate pre-incubated for 10 mins by fluorimetric assay; format: cell-based
Method in brief: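 Enzyme source was a proteasome fraction isolated from HL-60 human leukemia cells. […] Activity is reported as ED50 in μM.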

SMILES	EC50 (HT-29 [1]) [µM]	EC50 (HT-29 [2]; Homo sapiens, HT-29, 72 h) [µM]	ED50 (HL-60) [µM]	EC50 (HT-29 [2]) [µM]
COc1cc(O)c2c(c1Cc1ccccc1O)O[C@H](c1ccccc1)CC2=O	13.6	> 20	> 20	
COc1c(Cc2ccccc2O)c(O)c2c(c1Cc1ccccc1O)O[C@H](c1ccccc1)CC2=O	1.6	> 20	3.45	
CC(C)C[C@H](NC(=O)[C@H](Cc1ccccc1)NC(=O)c1cnccn1)B(O)O [BORTEZOMIB]		> 20		
O=C1C[C@@H](c2ccccc2)Oc2c(Cc3ccccc3O)c(O)c(Cc3ccccc3O)c(O)c21 [DICHAMANETIN]			> 20	> 20
O=C1C[C@@H](c2ccccc2)Oc2cc(O)c(Cc3ccccc3O)c(O)c21 [ISOCHAMANETIN]		> 20	> 20	
CC(=O)O[C@H]1C(=O)[C@@]2(C)[C@H]([C@H](OC(=O)c3ccccc3)[C@]3(O)C[C@H](OC(=O)[C@H](O)[C@@H](NC(=O)c4ccccc4)c4ccccc4)C(C)=C1C3(C)C)[C@]1(OC(C)=O)CO[C@@H]1C[C@@H]2O [PACLITAXEL]		0.006		
O=C1C[C@@H](c2ccccc2)Oc2cc(O)cc(O)c21 [PINOCEMBRIN]		> 20	2.87	
CC(C)CNC(=O)/C=C/C=C/CCCCc1ccc2c(c1)OCO2 [PIPERCALLOSINE]	4.6	> 20	> 20	
O=C1C[C@@H](c2ccccc2)Oc2c(Cc3cc(Cc4cc(Cc5ccccc5O)ccc4O)ccc3O)c(O)c(Cc3ccccc3O)c(O)c21 [SARMENTOSUMIN A]		> 20	> 20	
O=C1C[C@@H](c2ccccc2)Oc2c(Cc3ccccc3O)c(O)c(Cc3cc(Cc4cc(Cc5ccccc5O)ccc4O)ccc3O)c(O)c21 [SARMENTOSUMIN B]		> 20	> 20	
O=C1C[C@@H](c2ccccc2)Oc2c(Cc3ccccc3O)c(O)c(Cc3cc(Cc4cc(Cc5cc(Cc6ccccc6O)ccc5O)ccc4O)ccc3O)c(O)c21 [SARMENTOSUMIN C]	2.5	> 20	> 20	
O=C1C[C@@H](c2ccccc2)Oc2c(Cc3cc(Cc4ccccc4O)ccc3O)c(O)c(Cc3cc(Cc4cc(Cc5ccccc5O)ccc4O)ccc3O)c(O)c21 [SARMENTOSUMIN D]		> 20	> 20	
